Here are results for twelve substances from paper PMC4843813 (ACS chemical biology, 2015).

Series [1] deals with human red blood cells. Description: ATP release from red blood cells. It is filed as cell-based. As to conditions: 5 μM peptide, human RBCs, 37 °C, ATPLite kit on supernatant. On the technique in general: Cellular ATP, detected with luciferase, serves as a proxy for viable cell number.
The subject of series [2] is human red blood cells. Put plainly: micro-RNA mir-16 release from red blood cells. It is filed as cell-based. Particulars: pH 5.4; 5 μM peptide, human RBCs, 37 °C, mir-16 by stem-loop qPCR on supernatant. Background: In qPCR the cycle at which signal appears reflects the starting amount.
A short description of series [3]: Size-exclusion chromatography, association state in aqueous buffer. It is filed as physicochemical. As to conditions: for apparent molecular weight, SEC: 150 mM NaCl, Superdex 75, 25 °C, 100 μM peptide. (In general: Size exclusion chromatography separates by hydrodynamic size, large species first.)
The nature of series [4]: Sedimentation equilibrium analytical ultracentrifugation in aqueous buffer. As to conditions: for apparent MW, AUC single-species fit: 150 mM NaCl, 25 °C, 35-50 krpm, global fit; for apparent MW, AUC single-species fit / aggregation state (apparent MW/peptide MW), AUC / –log(Kdissociation), monomer–hexamer equilibrium, AUC: 100 μM peptide; for –log(Kdissociation), monomer–hexamer equilibrium, AUC: error = SD of fit. It is filed as physicochemical.

Series [5] in a line: Circular dichroism thermal denaturation. It is filed as physicochemical. Particulars: for [PSPF-EKG] at 50% folded and 300 K: calculated from the CD fit; for Tm of thermal denaturation by CD: reference concentration 4 μM.
The nature of series [6]: AUC self-association in C-14 betaine micelles. It counts as physicochemical. Particulars: 8 mM C-14 betaine, pH 7.4 and 5.5, peptide/betaine 1:50, 1:100, 1:200. The method in brief: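 Sedimentation equilibrium run at 25 °C at 35, 40, 45 and 50 krpm. Test compound was dissolved in C-14 betaine micelles in 150 mM NaCl and 50 mM sodium phosphate. D2O was added to match micelle density: 17% at pH 7.4 and 22% at pH 5.5. Data were fitted by single-species and monomer–trimer equilibrium models.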

“WSDLAKA LSDLAKA LSDLAKA LSDLAKA [PSPF-DKA]”: the entries for the “% ATP at 5 μM, RBC lysis assay” value with human red blood cells [1] (pH 5.4) and in the series with human red blood cells [1] (pH 7.5) were 5.79 % relative to Triton X-100 controls and 4.64 % relative to Triton X-100 controls, respectively. In addition, the “% miRNA at 5 μM, RBC lysis assay” value in the series on human red blood cells [2] is listed as 0.79 % relative to Triton X-100 controls.
On to “WSDLAKG LSDLAKG LSDLAKG LSDLAKG [PSPF-DKG]”, for which the “% ATP at 5 μM, RBC lysis assay” value with human red blood cells [1] (pH 5.4) is 24.1 % relative to Triton X-100 controls. Besides, the “% ATP at 5 μM, RBC lysis assay” value in the series with human red blood cells [1] (pH 7.5) was 7.54 % relative to Triton X-100 controls. For the same substance, in series [3] (pH 5.5), the “aggregation state n (apparent MW fold over single peptide MW), SEC” value is “only a poorly defined peak”. Besides, the “% miRNA at 5 μM, RBC lysis assay” value with human red blood cells [2] was 7.47 % relative to Triton X-100 controls. For the same substance, in series [4] (pH 5.5, 50 mM MES), the “apparent MW, AUC single-species fit” value is listed as 24 000 Da. Also, in series [4] (pH 7.4), the “association state n suggested by AUC single-species fitting” value was determined as 6; the “aggregation state (apparent MW/peptide MW), AUC” value is given as 6.0; the “–log(Kdissociation), monomer–hexamer equilibrium, AUC” value was 28.7 ± 0.4. For the same substance, in series [4] (pH 7.4, 50 mM Tris), the “apparent MW, AUC single-species fit” value is 17 000 Da.
For “WSDLAQA LSDLAQA LSDLAQA LSDLAQA [PSPF-DQA]”, the “% ATP at 5 μM, RBC lysis assay” value in the series on human red blood cells [1] (pH 7.5) is given as 3.81 % relative to Triton X-100 controls.
For the substance “WSDLAQG LSDLAQG LSDLAQG LSDLAQG [PSPF-DQG]”, the “% ATP at 5 μM, RBC lysis assay” value with human red blood cells [1] (pH 5.4) is reported as 8.61 % relative to Triton X-100 controls; in the series with human red blood cells [1] (pH 7.5) it was 3.21 % relative to Triton X-100 controls. Further, the “% miRNA at 5 μM, RBC lysis assay” value in the series with human red blood cells [2] is reported as 0.16 % relative to Triton X-100 controls.
For “WSELAKA LSELAKA LSELAKA LSELAKA [PSPF-EKA]”, in that order: 3.66 % relative to Triton X-100 controls, 2.02 % relative to Triton X-100 controls and 0.21 % relative to Triton X-100 controls.
On to “WSELAKG LSELAKG LSELAKG LSELAKG [PSPF-EKG]”, for which, in series [5] (CD thermal denaturation), the “decrease of Tm from pH 7.4 to pH 5.5” value is reported as 5.6 K. Besides, the figures for the “[PSPF-EKG] at 50% folded and 300 K” value in series [5] (pH 5.5) and in series [5] (pH 7.4) were 0.31 µM and 0.14 µM, respectively. For the same substance, the “Tm of thermal denaturation by CD” value in series [5] (pH 5.5) was 333.4 ± 0.1 K; in series [5] (pH 7.4) it was 339.0 ± 0.1 K. The figures for the “% ATP at 5 μM, RBC lysis assay” value in the series with human red blood cells [1] (pH 5.4) and in the series on human red blood cells [1] (pH 7.5) were 27.3 % relative to Triton X-100 controls and 3.38 % relative to Triton X-100 controls, respectively. The “apparent molecular weight, SEC” value in series [3] (pH 5.5, 50 mM MES) was 15 000 Da; in series [3] (pH 7.4, 50 mM Tris), 19 000 Da. Besides, the “self-association in detergent micelles” value in series [6] is “weakly associates in detergent micelles”. Besides, the “increase of free energy of the helical bundle as pH decreases from 7.4 to 5.5” value in series [4] (AUC) turned out to be 0.7 kcal/mol peptide. For the same substance, the “association state n suggested by AUC single-species fitting” value in series [4] (pH 5.5) and in series [4] (pH 7.4) was 6 in each case. The “apparent MW, AUC single-species fit” value in series [4] (pH 5.5, 50 mM MES) is recorded as 16 000 Da; in series [4] (pH 7.4, 50 mM Tris) it was 18 000 Da. For the same substance, the “aggregation state (apparent MW/peptide MW), AUC” value in series [4] (pH 5.5) is 5.5; in series [4] (pH 7.4), 6.2. For the same substance, the “–log(Kdissociation), monomer–hexamer equilibrium, AUC” value was found to be 24.8 ± 0.1 in series [4] (pH 5.5) and 28.0 ± 0.4 in series [4] (pH 7.4).
For the substance “WSELAQA LSELAQA LSELAQA LSELAQA [PSPF-EQA]”, the “% ATP at 5 μM, RBC lysis assay” value with human red blood cells [1] (pH 5.4) is listed as 3.61 % relative to Triton X-100 controls; with human red blood cells [1] (pH 7.5), 3.69 % relative to Triton X-100 controls. The “% miRNA at 5 μM, RBC lysis assay” value in the series with human red blood cells [2] is recorded as 0.02 % relative to Triton X-100 controls.
“WSELAQG LSELAQG LSELAQG LSELAQG [PSPF-EQG]”: the “% ATP at 5 μM, RBC lysis assay” value with human red blood cells [1] (pH 5.4) is 9.52 % relative to Triton X-100 controls; in the series with human red blood cells [1] (pH 7.5), 3.36 % relative to Triton X-100 controls. In addition, the “% miRNA at 5 μM, RBC lysis assay” value in the series on human red blood cells [2] is listed as 2.64 % relative to Triton X-100 controls.
For “WSHLAKA LSHLAKA LSHLAKA LSHLAKA [PSPF-HKA]”, in that order: 5.7 % relative to Triton X-100 controls, 0.93 % relative to Triton X-100 controls and 0.02 % relative to Triton X-100 controls.
For “WSHLAKG LSHLAKG LSHLAKG LSHLAKG [PSPF-HKG]”, the “% ATP at 5 μM, RBC lysis assay” value in the series with human red blood cells [1] (pH 7.5) is 32.1 % relative to Triton X-100 controls. The “% miRNA at 5 μM, RBC lysis assay” value with human red blood cells [2] was 0.44 % relative to Triton X-100 controls.
For “WSHLAQA LSHLAQA LSHLAQA LSHLAQA [PSPF-HQA]”, in that order: 6.17 % relative to Triton X-100 controls and 1.43 % relative to Triton X-100 controls.
For “WSHLAQG LSHLAQG LSHLAQG LSHLAQG [PSPF-HQG]”, in that order: 5.69 % relative to Triton X-100 controls and 0.64 % relative to Triton X-100 controls.
